Converted amounts (≈) assume the structure as drawn.
Experiments:
[1] = system: Cryptococcus neoformans; assay: Growth inhibition of Cryptococcus neoformans ATCC 32264 at 3.4 ug/ml incubated for 48 hrs under dark condition by broth microdilution method relative to control; format: functional; conditions: ATCC 32264, 48 h, read-out: GI
[2] = system: Cryptococcus neoformans; assay: Growth inhibition of Cryptococcus neoformans ATCC 32264 at 125 ug/ml incubated for 48 hrs under dark condition by broth microdilution method relative to control; format: functional; conditions: ATCC 32264, 48 h, read-out: GI
Summary of the method: (§1)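 CLSI M27-A3 broth microdilution in RPMI-1640, DMSO ≤1%. Inoculum 1-5 × 10^3 CFU/mL. Incubated 48 h at 30 °C, dark. % inhibition = 100 − (OD405 test − sterility control)/(OD405 growth control − sterility control), with growth and sterility control wells. Triplicate.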

[3] = system: Staphylococcus aureus; assay: Antibacterial activity against methicillin-resistant Staphylococcus aureus ATCC 43300 after 24 hrs by resazurin dye based microdilution assay; format: functional; conditions: ATCC 43300, 24 h
Summary of the method: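 Broth microdilution in Mueller Hinton broth, inoculum 5 × 10^5 – 8 × 10^5. Compound stocks diluted in MHB with 5% DMSO and 0.1% Tween 80. Incubation 24 h at 35-37 °C. MIC is the lowest concentration with visible growth inhibition and/or by resazurin (1 mg/mL) read-out. Gentamicin as control. Run in duplicate, replicated at least three times.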

[4] = system: Cryptococcus neoformans; assay: Growth inhibition of Cryptococcus neoformans ATCC 32264 at 31.25 ug/ml incubated for 48 hrs under dark condition by broth microdilution method relative to control; format: functional; conditions: ATCC 32264, 48 h, read-out: GI; summary of the method: as §1
[5] = system: Candida albicans; assay: Antifungal activity against Candida albicans ATCC 10231 incubated for 48 hrs under dark condition by broth microdilution method; format: functional; conditions: ATCC 10231, 48 h
Summary of the method: (§2)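 CLSI M27-A3 broth microdilution in RPMI-1640, DMSO ≤1%, compounds at 250-0.98 µg/mL final. Inoculum 1-5 × 10^3 CFU/mL. Incubated 48 h at 30 °C in a moist dark chamber, read at OD405. MIC80 and MIC50 taken from % inhibition dose-response curves (mean ± SEM, triplicate). Amphotericin B was the positive control.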

[6] = system: Cryptococcus neoformans; assay: Growth inhibition of Cryptococcus neoformans ATCC 32264 at 15.62 ug/ml incubated for 48 hrs under dark condition by broth microdilution method relative to control; format: functional; conditions: ATCC 32264, 48 h, read-out: GI; summary of the method: as §1
[7] = system: Plasmodium falciparum; assay: Antiplasmodial activity against chloroquine-sensitive Plasmodium falciparum 3D7 assessed as reduction in parasitic LDH activity after 48 hrs by Malstat reagent based […] method; format: functional; conditions: 3D7, 48 h
Summary of the method: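 Unsynchronized P. falciparum 3D7 at 0.5% parasitemia and 1% hematocrit in RPMI with 3% Albumax II. Exposed to 100, 25, 6.25 and 1.56 µg/mL for 48 h at 37 °C under 90% N2/5% CO2/5% O2. After three freeze-thaw cycles, LDH measured with Malstat and NBT/PES, 1 h in the dark, read at 650 nm. IC50 by Probit; triplicate, ≥2 experiments.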

[8] = system: Candida albicans; assay: Growth inhibition of Candida albicans ATCC 10231 at 31.25 ug/ml incubated for 48 hrs under dark condition by broth microdilution method relative to control; format: functional; conditions: ATCC 10231, 48 h, read-out: GI; summary of the method: as §1
[9] = system: Candida albicans; assay: Growth inhibition of Candida albicans ATCC 10231 at 7.8 ug/ml incubated for 48 hrs under dark condition by broth microdilution method relative to control; format: functional; conditions: ATCC 10231, 48 h, read-out: GI; summary of the method: as §1
[10] = system: Staphylococcus aureus; assay: Antibacterial activity against vancomycin-intermediate Staphylococcus aureus after 24 hrs by resazurin dye based microdilution assay; format: functional
Summary of the method: (§3)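 MIC taken as the lowest concentration giving visible inhibition and/or by resazurin (1 mg/mL). Gentamicin was the control. Run in duplicate, repeated at least three times.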

[11] = system: Cryptococcus neoformans; assay: Antifungal activity against Cryptococcus neoformans ATCC 32264 incubated for 48 hrs under dark condition by broth microdilution method; format: functional; conditions: ATCC 32264, 48 h; summary of the method: as §2
[12] = system: Candida albicans; assay: Growth inhibition of Candida albicans ATCC 10231 at 15.62 ug/ml incubated for 48 hrs under dark condition by broth microdilution method relative to control; format: functional; conditions: ATCC 10231, 48 h, read-out: GI; summary of the method: as §1
[13] = system: Klebsiella pneumoniae; assay: Antibacterial activity against ESBL positive Klebsiella pneumoniae ATCC 700603 after 24 hrs by resazurin dye based microdilution assay; format: functional; conditions: Klebsiella pneumoniae, 700603, 24 h; summary of the method: as §3
[14] = system: Cryptococcus neoformans; assay: Growth inhibition of Cryptococcus neoformans ATCC 32264 at 62.5 ug/ml incubated for 48 hrs under dark condition by broth microdilution method relative to control; format: functional; conditions: ATCC 32264, 48 h, read-out: GI; summary of the method: as §1
[15] = system: Pseudomonas aeruginosa; assay: Antibacterial activity against Pseudomonas aeruginosa ATCC 27853 after 24 hrs by resazurin dye based microdilution assay; format: functional; conditions: ATCC 27853, 24 h; summary of the method: as §3
[16] = system: Neisseria gonorrhoeae; assay: Antibacterial activity against beta lactamase positive Neisseria gonorrhoeae ATCC 31426 by oxidase test; format: functional
Summary of the method: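 Agar dilution MIC on GC agar with 1% isovitalex containing increasing compound concentrations. Plates inoculated with about 1×10^4 CFU (5 µL). MIC is the lowest concentration that inhibited growth, with growth confirmed by oxidase test. Run in duplicate, repeated at least three times.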

[17] = system: Candida albicans; assay: Growth inhibition of Candida albicans ATCC 10231 at 3.4 ug/ml incubated for 48 hrs under dark condition by broth microdilution method relative to control; format: functional; conditions: ATCC 10231, 48 h, read-out: GI
[18] = system: Leishmania panamensis; assay: Antileshmanial activity against EpiR/GFP fused Leishmania panamensis MHOM/CO/87/UA140 intracellular amastigotes infected in human […] cells after 72 hrs by flow cytometric method; format: functional, cell-based; conditions: MHOM/CO/87/UA140, 72 h
Summary of the method: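 PMA-treated U-937 cells (3 × 10^5 cells/mL) infected with stationary-phase GFP L. panamensis promastigotes (15:1), 3 h at 34 °C, then washed. After 24 h, compounds added at 50, 12.5, 3.125 and 0.78 µg/mL for 72 h at 37 °C. EC50 by Probit; triplicate, two experiments.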

[19] = system: Candida albicans; assay: Growth inhibition of Candida albicans ATCC 10231 at 62.5 ug/ml incubated for 48 hrs under dark condition by broth microdilution method relative to control; format: functional; conditions: ATCC 10231, 48 h, read-out: GI; summary of the method: as §1
[20] = system: Cryptococcus neoformans; assay: Growth inhibition of Cryptococcus neoformans ATCC 32264 at 7.8 ug/ml incubated for 48 hrs under dark condition by broth microdilution method relative to control; format: functional; conditions: ATCC 32264, 48 h, read-out: GI; summary of the method: as §1
[21] = system: Klebsiella pneumoniae; assay: Antibacterial activity against carbapenemase positive Klebsiella pneumoniae BAA 1705 after 24 hrs by resazurin dye based microdilution assay; format: functional; conditions: BAA 1705, 24 h; summary of the method: as §3
[22] = system: Trypanosoma cruzi; assay: Antitrypanosomal activity against Trypanosoma cruzi Tulahuen intracellular amastigote harboring LacZ infected in human U937 cells after 72 hrs by CPRG/Nonidet reagent based spectrophotometric method; format: functional, cell-based; conditions: U-937, 72 h
Summary of the method: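 U-937 cells at 2.5 × 10^5 cells/mL in RPMI-1640 with 10% serum and 0.1 µg/mL PMA were infected with β-galactosidase-transfected Tulahuen epimastigotes at 5 parasites per cell. Infected cells were exposed to 50, 12.5, 3.125 and 0.78 µg/mL for 72 h. CPRG (100 uM) and 0.1% Nonidet P-40 were added for 3 h, read at 570 nm. EC50 by Probit. Triplicate, at least two experiments; benznidazole as reference.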

[23] = system: Candida albicans; assay: Growth inhibition of Candida albicans ATCC 10231 at 125 ug/ml incubated for 48 hrs under dark condition by broth microdilution method relative to control; format: functional; conditions: ATCC 10231, 48 h, read-out: GI; summary of the method: as §1
[24] = system: Staphylococcus aureus; assay: Antibacterial activity against methicillin-sensitive Staphylococcus aureus ATCC 25923 after 24 hrs by resazurin dye based microdilution assay; format: functional; conditions: ATCC 25923, 24 h; summary of the method: as §3
[25] = system: Escherichia coli; assay: Antibacterial activity against Escherichia coli ATCC 25922 after 24 hrs by resazurin dye based microdilution assay; format: functional; conditions: ATCC 25922, 24 h; summary of the method: as §3
[26] = system: Candida albicans; assay: Growth inhibition of Candida albicans ATCC 10231 at 250 ug/ml incubated for 48 hrs under dark condition by broth microdilution method relative to control; format: functional; conditions: ATCC 10231, 48 h, read-out: GI; summary of the method: as §1
[27] = system: U-937; assay: Cytotoxicity against human U937 cells after 72 hrs by MTT assay; format: cell-based; conditions: u-937, 72 h
Summary of the method: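 Exponentially growing U-937 at 1 × 10^5 cells/mL in RPMI-1640 with 10% FBS were exposed to 200, 50, 12.5 and 3.125 µg/mL for 72 h at 37 °C, 5% CO2. MTT for 3 h, stopped with isopropanol/SDS, formazan read at 570 nm, blank-corrected. LC50 by Probit from % viability against untreated cells. Triplicate, at least two independent experiments.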

[28] = system: Cryptococcus neoformans; assay: Growth inhibition of Cryptococcus neoformans ATCC 32264 at 250 ug/ml incubated for 48 hrs under dark condition by broth microdilution method relative to control; format: functional; conditions: ATCC 32264, 48 h, read-out: GI; summary of the method: as §1

| Structure (SMILES) | inhibition of growth at 3.4 µg/mL [1] [%] | inhibition of growth at 125 µg/mL [2] [%] | MIC [3] [µg/mL] | inhibition of growth at 31.25 µg/mL [4] [%] | MIC50 [5] [µg/mL] | MIC80 [5] [µg/mL] | inhibition of growth at 15.62 µg/mL [6] [%] | EC50 [7] [µg/mL] | inhibition of growth at 31.25 µg/mL [8] [%] | inhibition of growth at 7.8 µg/mL [9] [%] | MIC [10] [µg/mL] | MIC50 [11] [µg/mL] | MIC80 [11] [µg/mL] | inhibition of growth at 15.62 µg/mL [12] [%] | MIC [13] [µg/mL] | inhibition of growth at 62.5 µg/mL [14] [%] | MIC [15] [µg/mL] | MIC [16] [µg/mL] | inhibition of growth at 3.4 µg/mL [17] [%] | EC50 [18] [µg/mL] | other results |
| --- | --- | --- | --- | --- | --- | --- | --- | --- | --- | --- | --- | --- | --- | --- | --- | --- | --- | --- | --- | --- | --- |
| O=CN1N=C(c2ccc(Br)cc2)CC1c1cccc(Nc2ccnc3cc(Cl)ccc23)c1 (stereo not given) | 24.2 | 60.9 | > 1000 | 44.5 | 250 (≈ 494 µM) | ≥ 250 | 44.2 | 15.7 (≈ 31 µM) | 19.2 | 8.36 | > 1000 | 62.5 (≈ 124 µM) | 250 (≈ 494 µM) | 13 | > 1000 | 53.5 | > 1000 | > 1000 | 5.76 | 2.41 (≈ 4.76 µM) | inhibition of growth at 62.5 µg/mL [19]: 25.3%; inhibition of growth at 7.8 µg/mL [20]: 39.1%; MIC [21]: > 1000 µg/mL; EC50 [22]: 1.24 µg/mL (≈ 2.45 µM); inhibition of growth at 125 µg/mL [23]: 31.4%; MIC [24]: > 1000 µg/mL; MIC [25]: > 1000 µg/mL; inhibition of growth at 250 µg/mL [26]: 58.7%; LC50 [27]: 0.6 µg/mL (≈ 1.19 µM); inhibition of growth at 250 µg/mL [28]: 100% |
| Cc1ccc(C2=NN(C=O)C(c3cccc(Nc4ccnc5cc(Cl)ccc45)c3)C2)cc1 (stereo not given) | 24.8 | 50.7 | > 1000 | 44.4 | ≥ 250 | ≥ 250 | 43.6 | 16.2 (≈ 36.7 µM) | 23 | 13.7 | > 1000 | 125 (≈ 283 µM) | ≥ 250 | 22.6 | > 1000 | 44.5 | > 1000 | > 1000 | 12.7 | 2.19 (≈ 4.97 µM) | inhibition of growth at 62.5 µg/mL [19]: 24.3%; inhibition of growth at 7.8 µg/mL [20]: 31.1%; MIC [21]: > 1000 µg/mL; EC50 [22]: 0.96 µg/mL (≈ 2.18 µM); inhibition of growth at 125 µg/mL [23]: 28.5%; MIC [24]: > 1000 µg/mL; MIC [25]: > 1000 µg/mL; inhibition of growth at 250 µg/mL [26]: 48.4%; LC50 [27]: 1.3 µg/mL (≈ 2.95 µM); inhibition of growth at 250 µg/mL [28]: 76% |

Source: ChEMBL document CHEMBL4038284, “Synthesis of novel quinoline-based 4,5-dihydro-1H-pyrazoles as potential anticancer, antifungal, antibacterial and antiprotozoal agents” (Eur J Med Chem, 2017)
